Test results as given in ChEMBL document CHEMBL3734693, “Discovery of potent, selective, and orally bioavailable inhibitors of interleukin-1 receptor-associate kinase-4” (Bioorg Med Chem Lett, 2015).
pIC50, pKi: −log10 of the molar value. Converted amounts (≈) assume the structure as drawn.

Tests used:
[1] = target: T1, Mitogen-activated protein kinase kinase kinase 7 (Homo sapiens, UniProt O43318); test: Inhibition of TAK1 (unknown origin)
T1 sequence (O43318 whole entry): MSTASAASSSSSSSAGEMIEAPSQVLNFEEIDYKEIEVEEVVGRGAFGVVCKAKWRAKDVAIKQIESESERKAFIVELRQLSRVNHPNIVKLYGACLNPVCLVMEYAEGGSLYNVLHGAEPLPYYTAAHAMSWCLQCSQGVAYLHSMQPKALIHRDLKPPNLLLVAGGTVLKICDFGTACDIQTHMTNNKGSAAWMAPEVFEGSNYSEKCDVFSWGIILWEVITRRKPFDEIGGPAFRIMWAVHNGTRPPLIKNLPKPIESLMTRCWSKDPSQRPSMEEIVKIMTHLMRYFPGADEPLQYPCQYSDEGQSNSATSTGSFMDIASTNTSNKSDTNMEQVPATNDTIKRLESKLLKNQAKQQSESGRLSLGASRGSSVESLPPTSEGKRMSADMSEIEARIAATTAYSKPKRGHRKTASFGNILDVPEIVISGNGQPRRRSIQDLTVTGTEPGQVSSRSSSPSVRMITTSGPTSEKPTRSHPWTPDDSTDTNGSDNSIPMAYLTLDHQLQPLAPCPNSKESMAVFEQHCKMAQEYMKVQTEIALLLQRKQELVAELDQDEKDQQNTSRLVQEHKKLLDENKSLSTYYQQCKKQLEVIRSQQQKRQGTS

[2] = Inhibition of Interleukin-1 induced Nuclear factor-kappa-B activation in primary human monocyte by electrophoretic mobility shift assay
[3] = target: T2, Interleukin-1 receptor-associated kinase 4 (Homo sapiens, UniProt Q9NWZ3); test: Inhibition of recombinant full length IRAK-4 (unknown origin) using the biotinylated substrate RRRVTSPARRS by chemiluminescent ELISA
T2 sequence (Q9NWZ3 whole entry): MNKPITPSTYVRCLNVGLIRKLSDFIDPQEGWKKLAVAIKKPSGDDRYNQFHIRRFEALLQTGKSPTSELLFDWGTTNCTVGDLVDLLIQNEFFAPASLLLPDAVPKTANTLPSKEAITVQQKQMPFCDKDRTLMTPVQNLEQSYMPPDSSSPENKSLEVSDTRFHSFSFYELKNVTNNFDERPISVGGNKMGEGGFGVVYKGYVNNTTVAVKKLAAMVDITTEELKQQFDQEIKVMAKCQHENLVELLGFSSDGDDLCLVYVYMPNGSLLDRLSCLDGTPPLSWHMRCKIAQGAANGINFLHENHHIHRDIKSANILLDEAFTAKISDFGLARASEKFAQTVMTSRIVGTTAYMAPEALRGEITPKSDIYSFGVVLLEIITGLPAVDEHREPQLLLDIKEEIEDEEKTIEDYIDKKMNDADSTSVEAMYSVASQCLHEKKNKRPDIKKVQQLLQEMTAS

[4] = target: Interleukin-1 receptor-associated kinase 1 (Homo sapiens, UniProt P51617); test: Inhibition of IRAK-1 (unknown origin)
[5] = Solubility of the compound at pH 7.4; format: physicochemical; details: buffer
[6] = Permeability of the compound; format: ADME; details: not told; read-out: permeability
[7] = Oral bioavailability in rat at 2 mg/kg; format: ADME, organism-based; details: in vivo
In short: (§1)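 Rats were given the compound intravenously at 0.5 mg/kg and orally at 2.0 mg/kg. Clearance, half-life, AUC and oral bioavailability were determined from these two dosings.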

[8] = Half-life in rat at 0.5 mg/kg, iv and 2 mg/kg, po; format: ADME, organism-based; details: in vivo; in short: as §1
[9] = Clearance in rat at 0.5 mg/kg, iv and 2 mg/kg, po; format: ADME, organism-based; details: in vivo; in short: as §1
Rattus norvegicus = test: AUC in rat at 0.5 mg/kg, iv and 2 mg/kg, po; format: ADME, organism-based; details: in vivo; in short: as §1
Homo sapiens [10] = species on record: Homo sapiens; test: Selectivity for recombinant IRAK-4 (unknown origin) over PKA (unknown origin)
Homo sapiens [11] = species on record: Homo sapiens; test: Selectivity for recombinant IRAK-4 (unknown origin) over Akt1 (unknown origin)
Homo sapiens [12] = species on record: Homo sapiens; test: Selectivity for recombinant IRAK-4 (unknown origin) over CDK2 (unknown origin)
Homo sapiens [13] = species on record: Homo sapiens; test: Ratio of Ki for TAK1 (unknown origin) to Ki for recombinant full length IRAK-4 (unknown origin)
Homo sapiens [14] = species on record: Homo sapiens; test: Ratio of Ki for IRAK-1 (unknown origin) to Ki for recombinant full length IRAK-4 (unknown origin)
Homo sapiens [15] = species on record: Homo sapiens; test: Selectivity for recombinant IRAK-4 (unknown origin) over EGFRK (unknown origin)
Homo sapiens [16] = species on record: Homo sapiens; test: Selectivity for recombinant IRAK-4 (unknown origin) over CaMK (unknown origin)
Homo sapiens [17] = species on record: Homo sapiens; test: Selectivity for recombinant IRAK-4 (unknown origin) over LCK (unknown origin)
Homo sapiens [18] = species on record: Homo sapiens; test: Selectivity for recombinant IRAK-4 (unknown origin) over PKC (unknown origin)
Homo sapiens [19] = species on record: Homo sapiens; test: Selectivity for recombinant IRAK-4 (unknown origin) over pp60SRC (unknown origin)

Interleukin-1 receptor-associated kinase 1, sequence (P51617 whole entry): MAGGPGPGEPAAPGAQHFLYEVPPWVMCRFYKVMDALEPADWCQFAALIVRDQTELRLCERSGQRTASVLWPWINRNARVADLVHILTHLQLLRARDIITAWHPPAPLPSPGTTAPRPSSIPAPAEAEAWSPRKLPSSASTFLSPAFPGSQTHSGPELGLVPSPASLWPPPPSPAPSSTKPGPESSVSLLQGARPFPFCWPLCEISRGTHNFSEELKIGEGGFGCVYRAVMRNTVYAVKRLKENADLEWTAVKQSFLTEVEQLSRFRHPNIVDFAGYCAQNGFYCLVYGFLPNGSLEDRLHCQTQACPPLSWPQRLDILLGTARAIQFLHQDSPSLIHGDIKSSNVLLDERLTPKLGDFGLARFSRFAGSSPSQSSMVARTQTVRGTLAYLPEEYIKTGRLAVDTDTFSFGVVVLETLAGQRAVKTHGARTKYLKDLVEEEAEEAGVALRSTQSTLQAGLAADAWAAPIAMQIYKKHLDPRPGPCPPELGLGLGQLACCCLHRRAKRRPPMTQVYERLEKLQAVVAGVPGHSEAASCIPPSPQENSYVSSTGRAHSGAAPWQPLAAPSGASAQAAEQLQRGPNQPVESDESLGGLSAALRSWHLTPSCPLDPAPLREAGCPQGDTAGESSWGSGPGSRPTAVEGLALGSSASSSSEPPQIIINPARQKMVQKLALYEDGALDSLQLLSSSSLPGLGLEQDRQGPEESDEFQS

Row | SMILES | pKi [1] | pIC50 [2] | pKi [3] | pKi [4] | other results
1 | O=C(Nc1nc2ccc(CO)cc2n1[C@H]1CC[C@@H](CO)CC1)c1cccc(C(F)(F)F)c1 | 5.89 | > 7.00 | 9.32 | – | –
2 | CC(C)(C)C(=O)Oc1ccc2c(c1)nc(NC(=O)c1cccc([N+](=O)[O-])c1)n2-c1ccc(CCCO)cc1 | – | – | – | – | pIC50 [4]: 6.05; pIC50 [3]: 6.82
3 | O=C(Nc1nc2cc(CO)ccc2n1[C@H]1CC[C@H](O)CC1)c1cccc([N+](=O)[O-])c1 | – | – | 7.96 | – | solubility [5]: 4.9 µg/mL (≈ 11.9 µM); Papp [6]: < 1 ×10⁻⁶ cm/s
4 | O=C(Nc1nc2cc(F)ccc2n1[C@H]1CC[C@H](CO)CC1)c1cccc([N+](=O)[O-])c1 | – | – | 8.19 | – | –
5 | O=C(Nc1nc2ccc(F)cc2[nH]1)c1cccc([N+](=O)[O-])c1 | – | – | 5.35 | – | –
6 | O=C(Nc1nc2cc(CN3CCCCC3)ccc2n1-c1ccccc1)c1cccc(C(F)(F)F)c1 | 5.60 | 6.52 | 8.55 | 6.22 | bioavailability [7]: 46%; half-life [8]: 23.7 h; clearance [9]: 9 mL/min/kg; AUC (Rattus norvegicus): 1020 ng·h/mL
7 | O=C(Nc1nc2cc(CN3CCCCC3)ccc2n1[C@H]1CC[C@H](O)CC1)c1cccc([N+](=O)[O-])c1 | 7.82 | – | 8.55 | 7.74 | Selectivity ratio (Homo sapiens [10]): > 100; Selectivity ratio (Homo sapiens [11]): > 100; Selectivity ratio (Homo sapiens [12]): > 100; bioavailability [7]: 16%; solubility [5]: > 50 µg/mL; half-life [8]: 2.1 h; clearance [9]: 41.7 mL/min/kg; Ratio Ki (Homo sapiens [13]): 5.3; AUC (Rattus norvegicus): 124 ng·h/mL; Ratio Ki (Homo sapiens [14]): 6.4; Papp [6]: 6.6 ×10⁻⁶ cm/s; Selectivity ratio (Homo sapiens [15]): > 100; Selectivity ratio (Homo sapiens [16]): > 100; Selectivity ratio (Homo sapiens [17]): > 100; Selectivity ratio (Homo sapiens [18]): > 100; Selectivity ratio (Homo sapiens [19]): > 100
8 | O=C(Nc1nc2cc(CN3CCOCC3)ccc2n1[C@H]1CC[C@H](O)CC1)c1cccc([N+](=O)[O-])c1 | – | – | 8.42 | – | solubility [5]: 29 µg/mL (≈ 60.5 µM); Papp [6]: < 1 ×10⁻⁶ cm/s
9 | O=C(Nc1nc2cc(CN3CCCCC3)ccc2n1-c1ccccc1)c1cccc([N+](=O)[O-])c1 | 6.10 | 7.00 | 8.09 | 6.43 | –
10 | O=C(Nc1nc2cc(CN3CCCCC3)ccc2n1[C@H]1CC[C@@H](CO)CC1)c1cccc([N+](=O)[O-])c1 | 7.52 | – | 9.15 | 7.32 | bioavailability [7]: 10%; half-life [8]: 4.8 h; clearance [9]: 40 mL/min/kg; Ratio Ki (Homo sapiens [13]): 43; AUC (Rattus norvegicus): 84 ng·h/mL; Ratio Ki (Homo sapiens [14]): 68
11 | O=C(Nc1nc2cc(F)ccc2n1[C@H]1CC[C@H](CO)C1)c1cccc([N+](=O)[O-])c1 | – | – | 7.96 | – | –
12 | O=C(Nc1nc2cc(F)ccc2n1[C@H]1CC[C@@H](CO)C1)c1cccc([N+](=O)[O-])c1 | – | – | 8.11 | – | –
13 | CC(C)(C)C(=O)Nc1ccc2c(c1)nc(NC(=O)c1cccc(C(F)(F)F)c1)n2[C@H]1CC[C@@H](CO)CC1 | 5.60 | 7.00 | 9.47 | – | –
14 | O=C(Nc1nc2cc(F)ccc2n1[C@H]1CC[C@@H](CO)CC1)c1cccc([N+](=O)[O-])c1 | – | – | 8.80 | – | –
15 | O=C(Nc1nc2cc(F)ccc2n1CCCO)c1cccc([N+](=O)[O-])c1 | – | – | 7.41 | – | –
16 | O=C(Nc1nc2cc(CN3CCCCC3)ccc2n1-c1ccc(CCO)cc1)c1cccc(C(F)(F)F)c1 | 6.15 | > 7.00 | 8.89 | 7.92 | bioavailability [7]: 19%; half-life [8]: 1.3 h; clearance [9]: 36.7 mL/min/kg; AUC (Rattus norvegicus): 175 ng·h/mL
17 | O=C(Nc1nc2cc(CN3CCCC3=O)ccc2n1[C@H]1CC[C@H](O)CC1)c1cccc([N+](=O)[O-])c1 | – | – | 9.30 | – | solubility [5]: 0.8 µg/mL (≈ 1.68 µM); Papp [6]: < 1 ×10⁻⁶ cm/s
18 | O=C(Nc1nc2cc(F)ccc2n1[C@H]1CC[C@H](O)CC1)c1cccc([N+](=O)[O-])c1 | – | – | 8.19 | – | –
19 | O=C(Nc1nc2cc(CN3CCCCC3)ccc2n1[C@H]1CC[C@@H](CO)CC1)c1cccc(C(F)(F)F)c1 | 6.89 | > 7.00 | 9.38 | 7.14 | –
